According to publication PMC9260854 (Biochemistry, 2022):
Residue numbers refer to the chain shown, from its start. Like-named read-outs stand apart in the source and are kept apart here.

How the values were obtained:
SULT2B1b S347D [1] = target: T1, SULT2B1b S347D (Homo sapiens, UniProt O00204, S347D); assay: Equilibrium binding via intrinsic fluorescence; conditions: for Kd: Kd Quc
T1 sequence (O00204 1-365 S347D): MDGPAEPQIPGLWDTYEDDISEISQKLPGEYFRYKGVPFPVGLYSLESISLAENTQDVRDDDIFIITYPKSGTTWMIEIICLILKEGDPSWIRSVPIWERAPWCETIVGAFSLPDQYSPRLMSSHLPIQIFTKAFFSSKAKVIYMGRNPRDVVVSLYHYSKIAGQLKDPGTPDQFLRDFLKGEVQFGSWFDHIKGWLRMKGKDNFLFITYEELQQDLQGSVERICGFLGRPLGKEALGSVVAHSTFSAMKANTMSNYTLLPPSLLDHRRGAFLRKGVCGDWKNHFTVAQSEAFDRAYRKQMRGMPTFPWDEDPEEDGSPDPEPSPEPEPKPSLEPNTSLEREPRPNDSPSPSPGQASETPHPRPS
Outline: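 Intrinsic fluorescence titrations of purified His/GST/MBP-tag-cleaved enzyme, excitation 290 nm, in KPO4 (50 mM), pH 7.5, 25 ± 2 °C. […] Triplicate averaged data were fit to a single-site-per-monomer model.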

[2] = target: T2, native non-tagged SULT2B1b (Homo sapiens, UniProt O00204); assay: Initial-rate 1-HP sulfonation inhibition, native; assay type: biochemical; conditions: native enzyme
T2 sequence (O00204 1-365): T1 sequence (O00204 1-365 S347D) with D347S

SULT2B1a = target: T3, SULT2B1a (Homo sapiens, UniProt O00204); assay: Initial-rate 1-HP sulfonation inhibition; assay type: biochemical
T3 sequence (O00204 1-350 isoform O00204-2): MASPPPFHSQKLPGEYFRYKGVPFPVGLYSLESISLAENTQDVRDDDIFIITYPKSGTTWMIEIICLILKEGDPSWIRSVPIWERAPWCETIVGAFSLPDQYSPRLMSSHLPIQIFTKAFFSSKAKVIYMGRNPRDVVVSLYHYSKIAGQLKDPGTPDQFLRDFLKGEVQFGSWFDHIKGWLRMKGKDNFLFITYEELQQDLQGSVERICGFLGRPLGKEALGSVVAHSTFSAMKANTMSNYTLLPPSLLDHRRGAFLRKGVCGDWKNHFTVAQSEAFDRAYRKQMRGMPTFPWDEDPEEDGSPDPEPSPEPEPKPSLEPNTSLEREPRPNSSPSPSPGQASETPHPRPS

SULT2A1 = target: T4, SULT2A1 (Homo sapiens, UniProt Q06520); assay: Initial-rate 1-HP sulfonation inhibition; assay type: biochemical
T4 sequence (Q06520 1-285): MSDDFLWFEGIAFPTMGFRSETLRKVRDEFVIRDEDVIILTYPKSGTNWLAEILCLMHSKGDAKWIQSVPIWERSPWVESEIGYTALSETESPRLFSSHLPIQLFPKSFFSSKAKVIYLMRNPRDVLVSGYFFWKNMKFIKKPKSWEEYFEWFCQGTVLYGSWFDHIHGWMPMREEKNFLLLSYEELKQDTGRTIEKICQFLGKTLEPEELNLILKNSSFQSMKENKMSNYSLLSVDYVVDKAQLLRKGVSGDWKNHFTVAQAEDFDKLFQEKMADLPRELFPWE

SULT2B1b S347D [3] = target: T1, SULT2B1b S347D; assay: Initial-rate 1-HP sulfonation
[4] = target: T5, SULT2B1b S347D spin-labeled at residue 171 (Homo sapiens, UniProt O00204, C225S/C278S/C81S/S347D/T171C); assay: Initial-rate parameters, spin-labeled mutant 171; assay type: biochemical
T5 sequence (O00204 1-365 C81S/T171C/C225S/C278S/S347D): T1 sequence (O00204 1-365 S347D) with C81S, T171C, C225S, C278S

**Q.** Which Kd (SULT2B1b S347D [1]; enzyme form E (no PAP)) does the source give for `O=c1c(O)c(-c2ccc(O)c(O)c2)oc2cc(O)cc(O)c12` [quercetin] here?
**A.** 5300 nM

**Q.** What about the Kd (SULT2B1b S347D [1]; enzyme form E•PAP (PAP 30 μM)) of the same compound?
**A.** 350 nM

**Q.** And the “increase of quercetin affinity” value (SULT2B1b S347D [1]; saturation with PAPS)?
**A.** 15 fold

**Q.** And the “α WT (quercetin)” value [2]?
**A.** 0.08 ± 0.01

**Q.** What about the inhibition by quercetin (SULT2B1a; concentrations as high as 10 μM) of the same compound?
**A.** does not detectably inhibit

**Q.** What about the inhibition by quercetin (SULT2B1a; up to 100 μM quercetin) of the same compound?
**A.** No inhibition was detected

**Q.** What about the inhibition by quercetin (SULT2A1) of the same compound?
**A.** not inhibited

**Q.** What about the inhibition by quercetin (SULT2A1; up to 100 μM quercetin) of the same compound?
**A.** No inhibition was detected

**Q.** What about the “quercetin affinity, SULT2B1b relative to SULT1A1” value (SULT2B1b S347D [3]; affinity less for SULT2B1b than SULT1A1) of the same compound?
**A.** ~ 68 fold

**Q.** What about the “slowing of turnover at saturating quercetin” value (SULT2B1b S347D [3]; at saturation) of the same compound?
**A.** ~ 13 fold

**Q.** What about the “α (fraction of enzyme turnover at saturating inhibitor), quercetin” value (SULT2B1b S347D [3]; saturating PAPS and 1-HP, tag-cleaved enzyme) of the same compound?
**A.** 0.08 ± 0.01

**Q.** And the “turnover at saturating quercetin” value (SULT2B1b S347D [3]; saturating quercetin)?
**A.** 0.20 ± 0.02 s⁻¹

**Q.** What about the Ki [4] of the same compound?
**A.** 350 nM
